Measurements taken from ChEMBL document CHEMBL3244366, “Synthesis and biochemical evaluation of inhibitors of estrogen biosynthesis” (J Med Chem, 1978).
pKi: −log10 of the molar value.

Tests used:
Aromatase [1] = molecular target: T1, Aromatase (Homo sapiens, UniProt P11511); assay: Inhibition of human placental microsomal aromatase assessed as inhibition of [C14]estrone/[C14]estradiol formation using 1.25 uM [C14]androstenedione substrate at 12.5 uM by liquid scintillation counting
T1 sequence (P11511 whole entry): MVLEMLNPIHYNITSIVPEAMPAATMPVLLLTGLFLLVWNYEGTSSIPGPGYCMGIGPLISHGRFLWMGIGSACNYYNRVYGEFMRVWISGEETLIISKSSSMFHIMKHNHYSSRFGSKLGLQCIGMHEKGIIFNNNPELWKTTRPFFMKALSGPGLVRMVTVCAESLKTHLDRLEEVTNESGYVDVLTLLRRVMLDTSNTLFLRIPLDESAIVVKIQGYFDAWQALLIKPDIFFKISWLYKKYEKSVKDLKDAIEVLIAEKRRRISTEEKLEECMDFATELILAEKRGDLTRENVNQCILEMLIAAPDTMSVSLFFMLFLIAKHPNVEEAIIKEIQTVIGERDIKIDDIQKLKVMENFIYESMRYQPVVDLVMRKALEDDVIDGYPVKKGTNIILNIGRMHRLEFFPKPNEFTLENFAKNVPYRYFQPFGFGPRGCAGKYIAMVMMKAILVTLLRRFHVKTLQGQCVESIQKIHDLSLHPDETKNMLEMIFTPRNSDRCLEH
Procedure, shortened: (§1)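 Screen, run in duplicate: [14C]androstenedione 1.25 μM with inhibitor at 6.25 or 12.5 μM, human placental microsomes (0.25 mg protein/3.0 mL), NADPH-generating system (NADP+ 1.71 mM, glucose 6-phosphate 2.85 mM, G6PDH) in 0.1 M phosphate pH 7.0. 5 min preincubation, then 15.0 min at 37 °C; estrogens separated on alumina TLC and counted; expressed as percent inhibition versus uninhibited controls.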

Aromatase [2] = molecular target: T1, Aromatase; assay: Inhibition of human placental microsomal aromatase assessed as inhibition of [C14]estrone/[C14]estradiol formation using 1.25 uM [C14]androstenedione substrate at 6.25 uM by liquid scintillation counting; procedure, shortened: as §1
Aromatase [3] = molecular target: T1, Aromatase; assay: Competitive inhibition of human placental microsomal aromatase assessed as [C14]estrone/[C14]estradiol formation using [C14]androstenedione substrate by liquid scintillation counting
Procedure, shortened: (§2)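 Twice-washed human term placental microsomes (0.25 mg protein) in 3.5 mL 0.1 M sodium phosphate pH 7.0 with NADP+ 1.71 mM, glucose 6-phosphate 2.85 mM, G6PDH 1.0 unit; [14C]androstenedione 0.075–0.515 μM plus one inhibitor level; 37 °C, 8.0 min (<10% product). Estrogens extracted with ethyl acetate, alumina TLC, counted; duplicates; apparent Ki and inhibition type from weighted Lineweaver-Burk.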

Aromatase [4] = molecular target: T1, Aromatase; assay: Apparent inhibition of human placental microsomal aromatase assessed as [C14]estrone/[C14]estradiol formation using 0.075 to 0.515 uM [C14]androstenedione substrate by liquid scintillation counting; details: read-out: Ki(app); procedure, shortened: as §2

SMILES: C[C@@]12C(=CC(=O)C[C@@H]1Sc1ccccc1)CC[C@@H]1[C@@H]2CC[C@]2(C)C(=O)CC[C@@H]12
- inhibition at 12.5 µM (Aromatase [1]): 24.2%
- inhibition at 6.25 µM (Aromatase [2]): 21.2%

SMILES: C[C@@]12C(=CC(=O)C[C@@H]1SCc1ccccc1)CC[C@@H]1[C@@H]2CC[C@]2(C)C(=O)CC[C@@H]12
- inhibition at 12.5 µM (Aromatase [1]): 15.5%
- inhibition at 6.25 µM (Aromatase [2]): 20.8%

SMILES: CCN(CC)c1ccc(CS[C@H]2CC(=O)C=C3CC[C@@H]4[C@H](CC[C@]5(C)C(=O)CC[C@@H]45)[C@]32C)cc1
- inhibition at 12.5 µM (Aromatase [1]): 36.3%
- inhibition at 6.25 µM (Aromatase [2]): 32.2%

SMILES: CCCCS[C@@H]1CC2=CC(=O)CC[C@]2(C)[C@H]2CC[C@]3(C)C(=O)CC[C@H]3[C@H]12
- inhibition at 12.5 µM (Aromatase [1]): 74.1%
- inhibition at 6.25 µM (Aromatase [2]): 62.4%
- inhibition (INH) (Aromatase [3]): Active
- pKi (Aromatase [4]): 7.24

SMILES: C[C@]12CCC(=O)C=C1C[C@@H](Sc1ccccc1)[C@@H]1[C@@H]2CC[C@]2(C)C(=O)CC[C@@H]12
- inhibition at 12.5 µM (Aromatase [1]): 46.7%
- inhibition at 6.25 µM (Aromatase [2]): 45.3%

SMILES: C[C@]12CCC(=O)C=C1C[C@@H](SCc1ccccc1)[C@@H]1[C@@H]2CC[C@]2(C)C(=O)CC[C@@H]12
- inhibition at 12.5 µM (Aromatase [1]): 84.1%
- inhibition at 6.25 µM (Aromatase [2]): 66.7%
- inhibition (INH) (Aromatase [3]): Active
- pKi (Aromatase [4]): 7.16

SMILES: CCN(CC)c1ccc(CS[C@@H]2CC3=CC(=O)CC[C@]3(C)[C@H]3CC[C@]4(C)C(=O)CC[C@H]4[C@H]23)cc1
- inhibition at 12.5 µM (Aromatase [1]): 42.3%
- inhibition at 6.25 µM (Aromatase [2]): 45.1%

SMILES: CCOC(=O)CS[C@@H]1CC2=CC(=O)CC[C@]2(C)[C@H]2CC[C@]3(C)C(=O)CC[C@H]3[C@H]12
- inhibition at 12.5 µM (Aromatase [1]): 72.4%

SMILES: C[C@]12CCC(=O)C=C1C[C@@H](SCCc1ccccc1)[C@@H]1[C@@H]2CC[C@]2(C)C(=O)CC[C@@H]12
- inhibition at 12.5 µM (Aromatase [1]): 82.8%
- inhibition at 6.25 µM (Aromatase [2]): 75.7%
- inhibition (INH) (Aromatase [3]): Active
- pKi (Aromatase [4]): 7.21

SMILES: C[C@]12CCC(=O)C=C1C[C@@H](SCCCc1ccccc1)[C@@H]1[C@@H]2CC[C@]2(C)C(=O)CC[C@@H]12
- inhibition at 12.5 µM (Aromatase [1]): 66.4%
- inhibition at 6.25 µM (Aromatase [2]): 68.4%

SMILES: COc1ccc(S[C@@H]2CC3=CC(=O)CC[C@]3(C)[C@H]3CC[C@]4(C)C(=O)CC[C@H]4[C@H]23)cc1
- inhibition at 12.5 µM (Aromatase [1]): 64.9%
- inhibition at 6.25 µM (Aromatase [2]): 35.3%

SMILES: COc1ccc(CS[C@@H]2CC3=CC(=O)CC[C@]3(C)[C@H]3CC[C@]4(C)C(=O)CC[C@H]4[C@H]23)cc1
- inhibition at 12.5 µM (Aromatase [1]): 63%
- inhibition at 6.25 µM (Aromatase [2]): 64%
- inhibition (INH) (Aromatase [3]): Active
- pKi (Aromatase [4]): 7.51

SMILES: C[C@]12CCC(=O)C=C1C[C@@H](Sc1ccc(N)cc1)[C@@H]1[C@@H]2CC[C@]2(C)C(=O)CC[C@@H]12
- inhibition at 12.5 µM (Aromatase [1]): 95%
- inhibition at 6.25 µM (Aromatase [2]): 55.6%
- inhibition (INH) (Aromatase [3]): Active
- pKi (Aromatase [4]): 7.74
